Screening data: PubChem, Johns Hopkins Ion Channel Center
KCNQ1 inh: blocks the human KCNQ1 potassium channel; actives 1.3% (n = 310,000); B-score at 10 µM; CHO-K1 KCNQ1, FluxOR thallium flux fluorescence; hits give high values;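 active means compounds whose thallium flux B-score, printed positive for inhibition, exceeds three library SD while starting fluorescence stays within three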;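 further: channel opened by potassium depolarization with thallium stimulus after 20 min compound exposure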
hERG protect: shields human hERG channel from block by proarrhythmic agents; AID 1511; CHO-hERG, FluxOR thallium flux, dofetilide IC70 present; Q12809; actives 0.51% (n = 310,000); activation (rescue from dofetilide block), less the hit threshold, % at 10 µM;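 active means activation above the mean of controls blocked by dofetilide plus 5 SD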;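 further: thallium influx through hERG after potassium depolarization seen as dye fluorescence rise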
Target sequence (Q12809 whole entry, looked up): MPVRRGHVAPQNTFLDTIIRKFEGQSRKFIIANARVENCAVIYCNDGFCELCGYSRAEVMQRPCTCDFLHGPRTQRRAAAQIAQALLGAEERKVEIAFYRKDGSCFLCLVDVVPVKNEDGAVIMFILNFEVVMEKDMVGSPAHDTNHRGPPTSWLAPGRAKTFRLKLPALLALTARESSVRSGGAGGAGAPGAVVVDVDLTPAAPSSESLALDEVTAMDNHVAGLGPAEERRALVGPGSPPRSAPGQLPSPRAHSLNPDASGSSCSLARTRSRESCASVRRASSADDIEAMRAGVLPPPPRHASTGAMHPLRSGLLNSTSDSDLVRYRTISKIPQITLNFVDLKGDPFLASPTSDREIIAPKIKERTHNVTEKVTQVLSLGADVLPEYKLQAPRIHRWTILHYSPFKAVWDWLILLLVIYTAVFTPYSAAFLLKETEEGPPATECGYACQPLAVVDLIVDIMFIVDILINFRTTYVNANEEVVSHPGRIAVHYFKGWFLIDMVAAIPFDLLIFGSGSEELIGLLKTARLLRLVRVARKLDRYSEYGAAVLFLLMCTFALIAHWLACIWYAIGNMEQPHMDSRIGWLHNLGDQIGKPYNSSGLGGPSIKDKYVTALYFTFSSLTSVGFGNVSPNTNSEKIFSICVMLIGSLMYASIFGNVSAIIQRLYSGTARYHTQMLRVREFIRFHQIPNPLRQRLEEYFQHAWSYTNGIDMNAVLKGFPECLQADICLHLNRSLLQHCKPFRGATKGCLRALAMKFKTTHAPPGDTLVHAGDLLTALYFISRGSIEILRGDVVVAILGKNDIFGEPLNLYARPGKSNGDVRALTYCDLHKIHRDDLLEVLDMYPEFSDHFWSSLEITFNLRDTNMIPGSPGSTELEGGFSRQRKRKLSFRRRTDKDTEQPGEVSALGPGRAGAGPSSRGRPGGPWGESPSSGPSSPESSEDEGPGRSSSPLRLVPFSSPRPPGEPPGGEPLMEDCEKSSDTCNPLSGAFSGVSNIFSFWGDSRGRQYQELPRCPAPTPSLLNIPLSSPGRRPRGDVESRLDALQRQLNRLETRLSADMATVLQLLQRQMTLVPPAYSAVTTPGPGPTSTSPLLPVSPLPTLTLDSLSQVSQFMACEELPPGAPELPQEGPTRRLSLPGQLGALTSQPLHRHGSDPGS
KCNK9 block: human KCNK9 channel inhibition | Q9NPC2 | HEK293 KCNK9, FluxOR thallium flux fluorescence; hits give low values | B-score at 10 µM | actives 1.2% (n = 310,000) | AID 488922;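 active means ratio B-score over 3 SD below the library mean, with starting fluorescence within 5 SD of its mean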;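 further: negative B-score means less thallium flux so channel inhibition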
Kir21 inh: blocks the mouse Kir2.1 inward-rectifier potassium channel | actives 0.85% (n = 310,000) | P35561 | HEK293-Kir2.1, FluxOR thallium flux fluorescence; hits give low values | B-score at 10 µM;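 active means fluorescence ratio B-score at or below minus 3 SD of library scores, with starting-brightness B-score within 2 SD, cut at about -4.2 in these data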;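 further: channel flux triggered by added potassium and thallium sulfate stimulus; B-score of peak minus minimum fluorescence over baseline after thallium stimulus; more negative B-score means stronger Kir2.1 block with less thallium influx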
KCNK3 inh: human KCNK3 channel inhibition, primary screen; AID 602410; CHO-KCNK3 thallium flux, FluxOR fluorescence; hits give low values; B-score at 10 µM; actives 0.84% (n = 340,000);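 active means B-score under library mean minus 4 SD, starting fluorescence ratio at most library mean plus 5 SD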;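 further: more negative B-score means stronger inhibition of thallium flux through KCNK3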
KCNQ1 act: human KCNQ1 channel potentiation or activation; P51787; CHO-K1 KCNQ1, thallium flux FluxOR fluorescence; hits give high values; B-score at 10 µM; actives 0.35% (n = 310,000);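 active means fluorescence ratio B-score, a plate-corrected score, at least three library SD, with initial intensity B-score within 5 SD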
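Medium – assay buffer, equal DMSO in all wells · Material – CHO-K1 cell line with stable KCNQ1 potassium channel expression · Signal – kinetic FluxOR thallium fluorescence, 10-s 1-Hz baseline, 110-s post-stimulus read · Compound – single concentration per compound, DMSO matched to controls · Schedule – 37 °C overnight plating, 90-min dark dye load, 20-min compound pretreatment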
KCNK9 block conf: human KCNK9 inhibitor confirmation | shares compounds with KCNK9 block | HEK293 KCNK9 cells, FluxOR thallium flux fluorescence | inhibition, % at 10 µM | actives 43% (n = 4,900) | AID 492992;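 active means thallium signal inhibited by more than 5 SD of the compound-free buffer control wells, on both duplicate plates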;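 further: 0% = assay buffer control wells without compound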
Kir2-1 spec: mouse Kir2.1 off-target activity of KCNK9 modulators | inhibition, % at 10 µM | Kir2.1 cells, FluxOR thallium flux fluorescence | AID 492993 | shares compounds with KCNK9 block | actives 4% (n = 4,900);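 active means thallium signal drop more than 5 SD beyond the mean of the no-compound control wells, seen in both duplicate plates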;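 further: signal is fluorescence rise after thallium addition divided by baseline fluorescence; plate controls were assay buffer only for no effect and full block by chlorpromazine control for full effect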
HEK293 Tl ctr: second counter-screen for KCNK9 modulators: effect in non-induced cells | shares compounds with KCNK9 block | non-induced KCNK9-HEK293, FluxOR thallium flux | inhibition, % at 10 µM | actives 40% (n = 4,900);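 active means thallium signal drop beyond 5 SD of the untreated control mean, on both duplicate plates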;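 further: plate controls were buffer only IC0 wells for no effect and SID17386958 at its maximal inhibitory level for full effect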
* hit, by the source's call; i = inactive; . = not tested or not shown. Shown are actives, neighbours in structure and some others; about 3.7% of the full set was active somewhere.

SMILES	KCNQ1 inh	hERG protect	KCNK9 block	Kir21 inh	KCNK3 inh	KCNQ1 act	KCNK9 block conf	Kir2-1 spec	HEK293 Tl ctr
N#Cc1cc(-c2ccccc2)cnc1Sc1ccc(Cl)cc1	i	-14	i	0.7	i	i	i	i	i
CC(C)(C)c1ccc(OCCOc2ccc(C(C)(C)C)cc2NC=O)c(NC=O)c1	i	-9	-8.2*	0.1	i	i	34%*	i	i
O=C(Nc1cccc(Cl)c1)C1C2CCC3C(CCC21)C3(Cl)Cl (configuration not stated)	i	-15	i	-0.86	i	i	i	i	i
Cc1cccc(C)c1NC(=O)CN(C)CC(=O)N(C)CC(=O)Nc1ccccc1Br	.	.	.	.	i	.	.	.	.
C=CCN(C)CC/C=C1\c2ccccc2CSc2ccccc21	i	-12	i	-4	i	i	i	i	i
CC1CC(C)CN(S(=O)(=O)c2ccc(C(=O)N3CCOCC3)cc2)C1 (configuration not stated)	i	-10	i	0.25	i	i	.	.	.
CCc1nc2c(c(=O)[nH]1)C1(CCCC1)Cc1ccccc1-2	i	0	i	1	i	i	.	.	.
O=[N+]([O-])c1cccc(-c2nc3ccccc3s/c2=N/O)c1	i	-18	-8.8*	-0.62	i	i	30%*	i	38%*
Cc1ccc2nc(SCC(=O)Nc3cccc([N+](=O)[O-])c3)[nH]c2c1	i	-8	i	0.21	i	i	.	.	.
CCn1c(=O)c([N+](=O)[O-])c(NCCN(C)C)c2ccccc21	i	-10	i	1.2	i	i	.	.	.
COc1ccccc1C(=O)Oc1ccc(C(C)C)cc1	i	-3	i	-1.9	i	i	i	i	30%*
O=C(NCc1cccc(C(F)(F)F)c1)C1CCC(=O)N(C2CCCCCC2)C1 (configuration not stated)	i	-8	i	1.3	i	i	.	.	.
COc1ccc(CC(C)N2CCN(c3cccc(C(F)(F)F)c3)CC2)cc1OC (configuration not stated)	i	-5	i	0.31	i	i	i	i	i
Cc1ccc(CN2CCN(/N=C\C=C\c3ccccc3)CC2)cc1	i	-12	i	-0.89	i	i	i	i	i
CN(Cc1ccc(OC(F)F)cc1)C(=O)c1ccc2c(=O)n3c(nc2c1)CCC3	i	-8	i	-0.68	i	i	.	.	.
C/C(=N\NC(=O)Cn1nc(C)c([N+](=O)[O-])c1C)c1ccc(Cl)s1	i	-7	i	-0.07	i	i	.	.	.
O=C(Nc1cccc(S(=O)(=O)N2CCCCCC2)c1)C1CCN(C(=O)c2ccc(Cl)cc2)CC1	i	-10	i	1.1	i	i	i	i	i
O=C(Nc1ccncc1)C1(c2ccccc2)CCCC1	i	1	i	-0.02	i	i	.	.	.
Cc1cc2ccccn2c1C(=O)c1ccccc1Br	i	-8	-8.3*	0.68	i	i	i	i	i
CCOC(=O)n1c(=O)n(Cc2ccc(Cl)cc2Cl)c2ccccc21	i	-8	-17*	0.52	i	i	76%*	i	i
CCC(NC(=O)c1cccc(Cn2nc(C)c([N+](=O)[O-])c2C)c1)c1ccc(C(C)C)cc1 (configuration not stated)	i	-8	i	0.42	i	i	i	i	i
CC(C)C(=O)Nc1nc(-c2ccc3c(c2)CCN3C(=O)C2CC2)cs1	i	-17	-8.9*	0.5	i	i	i	i	i
O=C(O)c1ccccc1NS(=O)(=O)c1cccc(-n2sc3ccccc3c2=O)c1	i	-21	i	0.37	i	13*	i	i	i
CC(=O)[C@H]1[C@H]([C@H](O)[C@H](O)CO)O[C@](O)(C(=O)O)C[C@@H]1O	.	.	.	.	i	.	.	.	.
Cc1ccc(CON=C2CCN(c3ncc(C(F)(F)F)cc3Cl)CC2)cc1	i	-9	i	-2.7	i	i	i	i	i
SMILES	KCNQ1 inh	hERG protect	KCNK9 block	Kir21 inh	KCNK3 inh	KCNQ1 act	KCNK9 block conf	Kir2-1 spec	HEK293 Tl ctr
Cc1ccc(C(C)NC(=O)/C(C#N)=C\c2c(C)[nH]c3ccccc23)cc1 (configuration not stated)	i	-9	i	-0.07	i	i	i	i	i
CCOc1ccccc1N1CCN(CC(=O)Nc2ccnn2C2CCCC2)CC1	.	.	.	.	i	.	.	.	.
O=C(N/N=C/c1ccc(-c2cccc(C(F)(F)F)c2)o1)c1cccc(F)c1	i	-19	-9.9*	1.9	i	i	i	i	i
O=C(CN1CCC(Cc2ccccc2)CC1)NC(=O)NC1CCCCC1	i	-15	i	-1.1	i	i	i	i	i
COC(=O)c1c(NC(=O)CN2CCN(c3ncccn3)CC2)sc(C(N)=O)c1C	i	-2	i	-1.6	i	i	.	.	.
COC(=O)c1ccc2c(c1)C(C)(C)C(/C=C/c1ccc(O)cc1)=[N+]2C	i	-39	i	-11	i	i	.	.	.
Cc1nn2c(NCc3ccccn3)cc(C(C)(C)C)nc2c1-c1ccccc1	i	-10	i	0.81	i	i	i	i	i
O=C(/C=C/c1ccccc1Br)c1ccc2c(c1)OCO2	i	-11	i	0	i	i	.	.	.
O=C(Oc1ccc(=O)n(-c2ccccc2)n1)c1ccc(F)cc1	i	-9	i	-1.2	i	i	.	.	.
CSc1ccccc1NC(=O)c1cc(S(=O)(=O)N(C)C)ccc1N1CCCC1	i	-10	i	0.42	i	i	i	i	i
COc1ccc(-c2csc(NC(C)c3nc4cc(Cl)c(Cl)cc4n3CCCO)n2)cc1 (configuration not stated)	i	-14	i	-0.16	i	i	.	.	.
